DNMT1 inh: DNMT1 (human) enzyme inhibition; P26358; DNMT1 molecular beacon, Hinp1I cleavage, fluorescence; inhibition (reported as % activation of signal), % at 10 µM; 0.83% of 360,000 active; in the data active means inhibition above about 50%
Scp1 inh: Scp-1 (human) phosphatase inhibition | Q9GZU7 | Recombinant Scp1, phosphopeptide, malachite green phosphate absorbance | inhibition, % at 20 µM | 0.88% of 340,000 active | AID 493091;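 active means inhibition above about 50% at 20 µM, limit read from the data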;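 further: plate controls were DMSO wells with enzyme for no effect and wells lacking enzyme for full effect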
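System: truncated SCP-1 phosphatase (76-261aa); medium: Tris acetate buffer pH 5.5 with MgCl2 and Tween-20; incubation: 45 min room-temperature reaction, 5 min colour, 30 min stabiliser; compound: single 20 µM dose, 1% DMSO; reagent: Phosphorylated 17-residue peptide substrate; read-out: % inhibition at 20 µM; technique: colorimetric free-phosphate detection, absorbance 630 nm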
LMPTP inh: blocks human LMPTP phosphatase | P24666 | recombinant LMPTP-A, OMFP fluorogenic substrate, fluorescence intensity | inhibition, % at 20 µM | 0.22% of 360,000 active | AID 651560;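 active means compounds that cut the enzyme signal by at least half of the control window in the single-dose screen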;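 further: plate controls were DMSO wells with enzyme plus substrate for no effect and substrate without enzyme for full effect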
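Test system: LMPTP-A phosphatase enzyme. Amount: LMPTP-A at 0.625 nM final in the reaction. Reagent: OMFP substrate, 400 µM final. Times: 50 min at room temperature. Signal: endpoint fluorescence intensity from OMFP dephosphorylation. Read-out basis: % inhibition. Benchmarks: no-enzyme and uninhibited controls.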
SUMO1 PPI mod: alters human SUMO1 binding to SIM partners | P63165 | SUMO1 binding to a labelled peptide, TR-FRET, 1 h | inhibition, % at 20 µM | 0.33% of 360,000 active; in the data active means inhibition above about 37%
Casp6 inh: blocks human caspase-6 cleavage activity; purified caspase-6, Z-VEID-R110 cleavage fluorescence; inhibition, % at 12.5 µM; 0.53% of 350,000 active; AID 686996;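 active means mean inhibition across replicates at least about 35%, with every replicate also reaching that limit, limit read from the data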;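 further: 0% = median of neutral control wells and 100% = no fluorescence left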
STEP block: STEP (human) phosphatase inhibition | 0.25% of 360,000 active | inhibition, % at 20 µM | AID 588621 | recombinant STEP, OMFP fluorogenic substrate, fluorescence;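 active means inhibition at 20 µM, scaled per plate between control wells, above about 37%, limit read from the data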;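 further: 0% = DMSO with enzyme and substrate and 100% = substrate only without enzyme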
Target sequence (P54829 whole entry, looked up): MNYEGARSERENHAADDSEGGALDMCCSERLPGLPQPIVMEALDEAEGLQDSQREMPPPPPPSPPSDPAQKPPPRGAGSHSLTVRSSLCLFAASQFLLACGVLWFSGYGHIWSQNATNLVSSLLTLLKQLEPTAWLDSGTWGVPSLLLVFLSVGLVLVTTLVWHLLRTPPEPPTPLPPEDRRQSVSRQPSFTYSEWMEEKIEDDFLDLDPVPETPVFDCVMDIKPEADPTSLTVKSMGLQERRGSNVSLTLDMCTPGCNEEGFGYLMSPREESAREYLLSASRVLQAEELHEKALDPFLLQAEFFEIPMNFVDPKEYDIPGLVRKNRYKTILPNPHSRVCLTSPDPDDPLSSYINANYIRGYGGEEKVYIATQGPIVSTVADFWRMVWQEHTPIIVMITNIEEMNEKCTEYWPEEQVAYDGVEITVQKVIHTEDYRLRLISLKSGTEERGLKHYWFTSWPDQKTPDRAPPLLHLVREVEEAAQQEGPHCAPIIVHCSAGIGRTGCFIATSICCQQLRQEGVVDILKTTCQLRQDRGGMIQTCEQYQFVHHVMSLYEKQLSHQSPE
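System: isolated STEP enzyme; schedule: 20 min enzyme reaction at room temperature, protected from light; medium: Bis-Tris buffer pH 6.0, 2.5 mM DTT, 0.005% Tween 20; signal: fluorescence, 480/540 nm; dosing: single compound dose of 20 µM, 1% DMSO final; also added: OMFP substrate, 25 µM final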
* hit, by the source's call; / = no result shown; ! = a repeat was not active. Sampled rows, rich in hits. Any-hit rate of the full collection: about 1.7%.

SMILES	DNMT1 inh	Scp1 inh	LMPTP inh	SUMO1 PPI mod	Casp6 inh	STEP block
CS(=O)(=O)N1N=C(c2ccco2)CC1c1ccco1 (stereo unspecified)	13	43	0	0	62*	4
O=c1cc(-c2ccc(O)c(O)c2)oc2c1ccc1ccccc12	1	1	15	75*	11	4
CCCCCCCC(=O)N1CCN(c2cc3c(cc2F)c(=O)c(C(=O)O)cn3CC)CC1	-1	-4	9	0	1	3
O=C(C1COc2ccccc2O1)N1CCCC1 (stereo unspecified)	1	-2	-1	5	/	-4
O=C(c1ccco1)N1CCN(C(=O)c2ccc(CS(=O)c3ccc(F)cc3)o2)CC1 (stereo unspecified)	5	1	0	-2	0	-6
COC(=O)/C(=C\Nc1ccc(Cl)cc1Cl)NC(=O)c1ccc(OC)cc1	-1	-10	3	40*	-2	2
O=S(=O)(O)c1ccc(O)c2cc(Nc3ccccc3)ccc12	96*	96*	96*	120*	/	99*
O=C(Cn1cnc2sc(-c3ccccc3)cc2c1=O)NCc1ccco1	-4	71*	-1	-9	/	-1
CCN(CC)CCNc1nc(-c2ccc(OC)cc2)c(-c2ccc(OC)cc2)s1	-4	-11	0	-10	1	1
CCOc1ccc(Nc2nc(N3CCOCC3)nc(N3CCOCC3)n2)cc1	-1	1	-1	-1	41*	0
O=C(N/N=C/c1ccccn1)c1cc(Br)ccc1O	3	-2	0	4	1	6
COc1ccc(OCC2CNC(=O)O2)cc1 (stereo unspecified)	0	0	-1	2	-3	-1
Cc1ccc(S(=O)(=O)CCC(=O)NCCc2ccc(Cl)cc2)cc1	6	6	1	0	-4	-1
Cc1ccc(NC(=O)CCSCCC(=O)Nc2ccc(C)c(C)c2)cc1C	-1	-6	1	-1	/	2
Cc1noc(C)c1S(=O)(=O)Nc1ccc2c(c1)C(=O)N([C@H](C)CO)C[C@@H](C)[C@@H](CN(C)C(=O)Cc1ccccc1)OCCCC[C@@H](C)O2	/	/	/	/	2	/
CC(C)CC(=O)c1c[nH]c(C(=O)NCCCN2CCOCC2)c1	3	-8	-1	45*	/	1
CCOC(=O)C1(Cc2ccccc2C)CCCN(C(=O)CCc2cccnc2)C1 (stereo unspecified)	1	-21	1	-4	60*	2
O=C(NC(=S)Nc1cc([N+](=O)[O-])ccc1O)c1ccc2c(c1)OCO2	0	-5	58*	-6	2	14
O=S(=O)(NCc1cccnc1)c1ccc(Cl)cc1	1	-4	-1	1	47*	0
CCOC(=O)c1ccccc1NC(=O)/C=C/c1cc(OC)c(OC)c(OC)c1	-8	1	-1	43*	/	-2
COCC#Cc1ccc([C@@H]2[C@@H](CO)N3CCCCN(C(=O)Nc4cc(F)ccc4F)C[C@H]23)cc1	/	/	/	/	0	/
CCOC(=O)CSc1nnc(C2CCCCC2)n1C	3	-11	-3	5	/	-5
O=c1cc2c(nn1Cc1ccc(Cl)cc1)-c1ccccc1CC2	0	29	1	-2	/	-3
CC(C)c1ccc(NS(=O)(=O)c2ccc(Cl)nc2)cc1	-1	-13	1	5	/	-1
Cc1noc(C)c1S(=O)(=O)Nc1ccc2c(c1)C(=O)N([C@@H](C)CO)C[C@H](C)[C@H](CN(C)CC1CCCCC1)O2	/	/	/	/	-5	/
SMILES	DNMT1 inh	Scp1 inh	LMPTP inh	SUMO1 PPI mod	Casp6 inh	STEP block
O=C(Nc1ccn(Cc2ccc(Cl)cc2)n1)c1ccc2c(c1)OCO2	-8	-5	-1	40*	/	-1
COc1ccc(-c2cc3c(=O)n(CC(=O)NCc4ccc(C)cc4)ncn3n2)cc1	34	-14	-1	-1	-1	-4
O=C(Nc1ccccc1)c1cc(C2COCCN2C(=O)c2ccccn2)on1 (stereo unspecified)	2	/	-2	-6	0	-1
O=C1CCCC(O)=C1N=Nc1cccc(C(=O)O)c1	43	61*	5	1	37*	5
CN(C)/C=C/C(=O)c1ccc(Oc2ccccc2)cc1	1	7	0	-3	-2	4
Cc1oc(-c2ccc(F)cc2)cc1-c1nn2c(-c3ccco3)nnc2s1	/	/	/	/	57*	/
Cc1nn(-c2ccccc2)c(C)c1NC(=O)COC(=O)C1CC(=O)N(CCc2ccccc2)C1 (stereo unspecified)	2	-4	0	6	0	-1
Cn1c(=O)c(N)c2c3c(c(Br)ccc31)C(=O)c1ccccc1-2	155*	-8	6	-44	0	-65
N#CC1(NC(=O)COC(=O)c2cc(O)c3ccccc3c2O)CCCCC1	-20	85*	2	-9	/	0
O=S(=O)(c1cccc2cccnc12)N1CCN(c2ccc(F)cc2)CC1	1	-29	1	2	42*	-2
Nc1ccc2c(c1)C/C(=C/c1ccco1)C2=O	88*	73*	67*	40*	/	10
O=C(Nc1ccc2c(c1)OCO2)C1Cc2c(-c3ccc4c(c3)OCO4)ccnc2O1 (stereo unspecified)	-3	/	1	7	65*	2
Cc1oc2cc3oc(=O)c(CC(=O)O)c(C)c3cc2c1-c1ccccc1	-3	8	1	6	2	2
O=C(O)c1cc(Cl)ccc1-c1ccc(/C=C/c2cc(C(F)(F)F)[nH]c(=O)n2)o1	30	19	-4	15	45*	-129
COCC(=O)Nc1ccc2c(c1)[C@@H]1C[C@@H](CC(=O)NCc3ccncc3)O[C@H](CO)[C@@H]1O2	/	/	/	/	-8	/
CCC(CO)Oc1cc(NC(=O)c2ccccc2C)c2ncn(C(C)C)c2c1 (stereo unspecified)	-46	-6	-2	50*	-1	-3
COCc1cc(=O)n2[nH]c(N)nc2n1	6	12	-1	6	2	-1
N#Cc1c(SCC(=O)Nc2nc3ccccc3s2)sc2c(O)cc(=O)[nH]c12	91*	61*	64*	30	60*	12
O=C(COc1ccccc1)NCC(=O)N/N=C/C=C/c1ccccc1	-1	-7	-2	0	-1	-5
O=C1C(Nc2ccc(O)cc2)=C/C(=N/S(=O)(=O)c2cccs2)c2ccccc21	67*	-8	10	52*	99*	2
O=C(N=Nc1c(O)[nH]c2ccccc12)c1cccc(S(=O)(=O)N2CCCCC2)c1	6	13	9	-2	0	-1
